Data: ChEMBL document CHEMBL3085764, “Azole-carbodithioate hybrids as vaginal anti-Candida contraceptive agents: design, synthesis and docking studies” (Eur J Med Chem, 2013)
Converted amounts (≈) assume the structure as drawn.

Legend:
Pseudomonas aeruginosa = experiment: Antibacterial activity against Pseudomonas aeruginosa ATCC BAA-427 after 48 hrs by broth microdilution technique; type: functional; details: ATCC BAA-427, 48 h
In short: (§1)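 Broth microdilution following NCCLS guidelines in Mueller Hinton broth. Inoculum held at 1-5 × 10^3 cfu/mL. Plates incubated at 35 °C in a moist, dark chamber for 48 h. MIC and IC50 read spectrophotometrically at 492 nm.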

Candida albicans [1] = experiment: Antifungal activity against Candida albicans ATCC 10231 after 48 hrs by broth microdilution technique; type: functional, organism-based; details: ATCC 10231, 48 h
In short: (§2)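 MIC by broth microdilution following NCCLS guidelines, in RPMI 1640 buffered with MOPS. Starting inoculum 1-5 × 10^3 CFU/mL. Plates incubated at 35 °C. MIC and IC50 read spectrophotometrically at 492 nm after 48 h.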

Aspergillus fumigatus = experiment: Antifungal activity against Aspergillus fumigatus after 48 hrs by broth microdilution technique; type: functional, organism-based; in short: as §2
Cryptococcus neoformans = experiment: Antifungal activity against Cryptococcus neoformans after 48 hrs by broth microdilution technique; type: functional, organism-based; in short: as §2
Sporothrix schenckii = experiment: Antifungal activity against Sporothrix schenckii after 48 hrs by broth microdilution technique; type: functional, organism-based; in short: as §2
Candida albicans [2] = experiment: Antifungal activity against Candida albicans clinical isolate CDRI after 48 hrs by broth microdilution technique; type: functional, organism-based; in short: as §2
[3] = tested on: Trichophyton mentagrophytes; experiment: Antifungal activity against Trichophyton mentagrophytes after 48 hrs by broth microdilution technique; type: functional, organism-based; in short: as §2
[4] = Spermicidal activity in human semen assessed as sperm immobilization at 1.0 % w/v up to 30 seconds by phase contrast microscopy; type: functional
Escherichia coli = experiment: Antibacterial activity against Escherichia coli ATCC 9637 after 48 hrs by broth microdilution technique; type: functional; details: ATCC 9637, 48 h; in short: as §1
Candida albicans [5] = experiment: Antifungal activity against Candida albicans clinical isolate after 48 hrs by broth microdilution technique; type: functional, organism-based; in short: as §2
Candida albicans [6] = experiment: Antifungal activity against Candida albicans MTCC 183 after 48 hrs by broth microdilution technique; type: functional, organism-based; details: MTCC 183, 48 h; in short: as §2
Trichomonas vaginalis = experiment: Trichomonacidal activity against Trichomonas vaginalis after 48 hrs by trypan blue exclusion assay; type: functional; details: read-out: MEC
In short: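 T. vaginalis in log phase, grown in TYM with 10% FCS, vitamin mixture and penicillin/streptomycin at 37 °C. DMSO stocks ([…]) serially diluted in TYM down to 0.1 µg/mL; DMSO/TYM vehicle controls. 5 × 10^4 trophozoites added and incubated anaerobically at 37 °C. Viability checked by trypan blue from 3 to 48 h. MIC = lowest concentration killing all cells by 48 h. Three repeats.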

Candida parapsilosis = experiment: Antifungal activity against Candida parapsilosis ATCC 22019 after 48 hrs by broth microdilution technique; type: functional, organism-based; details: Lodderomyces parapsilosis, ATCC 22019, 48 h; in short: as §2
Klebsiella pneumoniae = experiment: Antibacterial activity against Klebsiella pneumoniae after 48 hrs by broth microdilution technique; type: functional; in short: as §1
Candida albicans [7] = experiment: Antifungal activity against Candida albicans after 48 hrs by broth microdilution technique; type: functional, organism-based; in short: as §2
[8] = Spermicidal activity in human semen assessed as sperm immobilization at 0.1 % w/v up to 30 seconds by phase contrast microscopy; type: functional
Staphylococcus aureus = experiment: Antibacterial activity against Staphylococcus aureus ATCC 25923 after 48 hrs by broth microdilution technique; type: functional; details: ATCC 25923, 48 h; in short: as §1

| SMILES | MIC (Pseudomonas aeruginosa) | IC50 (Candida albicans [1]) | IC50 (Aspergillus fumigatus) | IC50 (Cryptococcus neoformans) | IC50 (Sporothrix schenckii) | IC50 (Candida albicans [2]) | IC50 [3] | Activity [4] | MIC (Escherichia coli) | IC50 (Candida albicans [5]) | IC50 (Candida albicans [6]) | minimal effective concentration (Trichomonas vaginalis) | IC50 (Candida parapsilosis) | MIC (Klebsiella pneumoniae) | IC50 (Candida albicans [7]) | Activity [8] | MIC (Staphylococcus aureus) |
| --- | --- | --- | --- | --- | --- | --- | --- | --- | --- | --- | --- | --- | --- | --- | --- | --- | --- |
| O=C1c2ccccc2C(=O)N1CCSC(=S)n1ccnc1 | ≥ 50 µg/mL | 19.5 µg/mL (≈ 61.5 µM) | > 50 µg/mL | 28.6 µg/mL (≈ 90.1 µM) | 4.17 µg/mL (≈ 13.1 µM) | 30.9 µg/mL (≈ 97.5 µM) | 6.15 µg/mL (≈ 19.4 µM) | 100% | ≥ 50 µg/mL | 16 µg/mL (≈ 50.5 µM) | 11.1 µg/mL (≈ 34.9 µM) | > 200 µg/mL | > 50 µg/mL | ≥ 50 µg/mL | 5.45 µg/mL (≈ 17.2 µM) | 0% | ≥ 50 µg/mL |
| Cc1nccn1C(=S)SCCCC#N | ≥ 50 µg/mL | > 50 µg/mL | > 50 µg/mL | > 50 µg/mL | > 50 µg/mL | 47.7 µg/mL (≈ 212 µM) | 24.9 µg/mL (≈ 111 µM) | 95% | ≥ 50 µg/mL | > 50 µg/mL | 41 µg/mL (≈ 182 µM) | > 200 µg/mL | > 50 µg/mL | ≥ 50 µg/mL | 36 µg/mL (≈ 160 µM) | 0% | ≥ 50 µg/mL |
| CSC(=S)n1ccnc1C | ≥ 50 µg/mL | 36.8 µg/mL (≈ 214 µM) | > 50 µg/mL | 9.1 µg/mL (≈ 52.8 µM) | 4.41 µg/mL (≈ 25.6 µM) | > 50 µg/mL | 11.7 µg/mL (≈ 67.8 µM) | 100% | ≥ 50 µg/mL | 25.9 µg/mL (≈ 151 µM) | 37.3 µg/mL (≈ 216 µM) | > 200 µg/mL | > 50 µg/mL | ≥ 50 µg/mL | 7.24 µg/mL (≈ 42 µM) | 0% | ≥ 50 µg/mL |
| CCCCCCCCSC(=S)n1ccnc1C | ≥ 50 µg/mL | > 50 µg/mL | > 50 µg/mL | > 50 µg/mL | 4.47 µg/mL (≈ 16.5 µM) | 19 µg/mL (≈ 70.4 µM) | > 50 µg/mL | 100% | ≥ 50 µg/mL | > 50 µg/mL | > 50 µg/mL | > 200 µg/mL | > 50 µg/mL | ≥ 50 µg/mL | 7.21 µg/mL (≈ 26.7 µM) | 100% | ≥ 50 µg/mL |
| C=CCSC(=S)n1cncn1 | ≥ 50 µg/mL | > 50 µg/mL | > 50 µg/mL | > 50 µg/mL | 5.78 µg/mL (≈ 31.2 µM) | 45.5 µg/mL (≈ 246 µM) | > 50 µg/mL | 100% | ≥ 50 µg/mL | > 50 µg/mL | > 50 µg/mL | > 200 µg/mL | > 50 µg/mL | ≥ 50 µg/mL | 2.53 µg/mL (≈ 13.7 µM) | 0% | ≥ 50 µg/mL |
| C=CCSC(=S)n1ccnc1C | ≥ 50 µg/mL | 4.53 µg/mL (≈ 22.8 µM) | 18.1 µg/mL (≈ 91.3 µM) | 3.35 µg/mL (≈ 16.9 µM) | 1.5 µg/mL (≈ 7.56 µM) | 7.26 µg/mL (≈ 36.6 µM) | > 50 µg/mL | 100% | ≥ 50 µg/mL | 2.1 µg/mL (≈ 10.6 µM) | 3.61 µg/mL (≈ 18.2 µM) | > 200 µg/mL | 10.2 µg/mL (≈ 51.2 µM) | ≥ 50 µg/mL | 2.21 µg/mL (≈ 11.1 µM) | 0% | ≥ 50 µg/mL |
| CSC(=S)n1ccnc1 | ≥ 50 µg/mL | > 50 µg/mL | > 50 µg/mL | > 50 µg/mL | > 50 µg/mL | > 50 µg/mL | > 50 µg/mL | 100% | ≥ 50 µg/mL | > 50 µg/mL | > 50 µg/mL | > 200 µg/mL | > 50 µg/mL | ≥ 50 µg/mL | 5.75 µg/mL (≈ 36.3 µM) | 0% | ≥ 50 µg/mL |
| Cn1nnc2ccccc21 | ≥ 50 µg/mL | > 50 µg/mL | > 50 µg/mL | > 50 µg/mL | 1.58 µg/mL (≈ 11.9 µM) | > 50 µg/mL | > 50 µg/mL | 0% | ≥ 50 µg/mL | > 50 µg/mL | > 50 µg/mL | > 200 µg/mL | > 50 µg/mL | ≥ 50 µg/mL | > 50 µg/mL | 0% | ≥ 50 µg/mL |
